From PubChem BioAssay
core dimer inh – HCV core protein dimerization inhibition; inhibition, % at 5 µM; 0.33% of 300,000 active; AID 1899; TR-FRET GST/Flag-core106 dimerization, 1536-well;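 active = inhibition above the mean of all tested compounds plus 3 SD, set per screening campaign, cut at about 45% in these data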
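Material: GST/Flag-tagged HCV core106 proteins. Incubation: 4 h, 22.5 °C incubation. Read-out basis: inhibition (%) from 671 over 617 nm ratio. Measured by: TR-FRET, excitation 340 nm, emission 617 and 671 nm.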
NS3 helicase inh – HCV NS3 helicase inhibition; NS3 helicase DNA unwinding, Cy5 molecular beacon fluorescence; AID 1800; 0.56% of 290,000 active; inhibition, % at 10.9 µM;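 active = inhibition above the mean of all tested compounds plus 3 SD, set per campaign, cut at about 35% in these data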;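 also: 0% = DMSO wells and 100% = thioflavine S control wells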
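Compound dosing – single dose, 10.9 µM nominal final, DMSO 0.8% final · System – NS3 helicase fragment of HCV · Buffer or medium – MOPS pH 6.5, MgCl2, DTT, Tween20, BSA · Signal – Cy5 beacon fluorescence read at start and 1 h · Also added – annealed dual-labelled DNA beacon duplex, ATP-started · Schedule – 1 h at 25 °C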
TAAR1 antagonist – antagonists of human TAAR1 | 1.5% of 360,000 active | CHO RD-HGA16 TAAR1, Fluo-8 calcium fluorescence, antagonist | inhibition, % at 3 µM | AID 624466 | Q96RJ0;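 active = inhibition above a per-plate cutoff, the mean inhibition of test compounds on that plate plus 3 SD, cut at about 49% in these data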;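 also: 0% = DMSO plus EC80 beta-PEA response and 100% = DMSO alone without agonist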
Target sequence (Q96RJ0 whole entry, looked up): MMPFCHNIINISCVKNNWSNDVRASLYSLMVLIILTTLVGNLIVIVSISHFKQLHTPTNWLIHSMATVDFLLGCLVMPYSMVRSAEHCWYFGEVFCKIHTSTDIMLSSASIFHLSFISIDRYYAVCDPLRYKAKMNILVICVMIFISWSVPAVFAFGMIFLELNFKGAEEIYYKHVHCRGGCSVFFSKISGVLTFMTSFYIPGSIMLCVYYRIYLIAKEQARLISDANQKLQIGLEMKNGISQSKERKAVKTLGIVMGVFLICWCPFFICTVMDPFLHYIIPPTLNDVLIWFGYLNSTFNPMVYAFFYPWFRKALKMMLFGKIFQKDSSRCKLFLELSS
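Test system – hTAAR1-expressing CHO RD-HGA16 cells, Gα16-coupled · Also added – β-PEA at EC80 concentration, post-compound challenge · Compound – 3 µM, single point · Incubation – dye loading 75 min at 37 °C, then 30 min room temperature · Measured by – Fluo-8 intracellular calcium dye fluorescence, real-time kinetic reads · Benchmarks – vehicle and agonist controls · Replicates – singlicate, one well per test compound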
rCAG binder – binds r(CAG) RNA repeats. 1.3% of 370,000 active. AID 651821. r(CAG) RNA repeat, TO-PRO-1 dye displacement fluorescence. inhibition, % at 3 µM;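 active = inhibition above the plate cutoff, the mean of all test compounds on that plate plus 3 SD, cut at about 35% in these data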;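 also: 0% = DMSO alone and 100% = 100 µM mitoxantrone as full dye displacement; higher means more dye released from RNA so lower well fluorescence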
TAAR1 ag – agonists of human TAAR1; AID 624467; CHO RD-HGA16 TAAR1, Fluo-8 calcium fluorescence; vehicle wells 0%, saturating PEA agonist 100%; 0.99% of 360,000 active; activation, % at 3 µM;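 active = activation above the mean activation of all test compounds in the run plus 3 SD, cut at about 38% in these data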
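Benchmarks: low control DMSO, high control PEA (EC100); System: CHO RD-HGA16 cells carrying human TAAR1 plus Gα16; Detection: Fluo-8 fluorescence, 5 s baseline then 140 s kinetic read; Schedule: 17-24 h plating, Fluo-8 75 min 37 °C, 30 min RT; Read-out basis: % activation from peak over basal fluorescence ratio, DMSO-to-PEA scaled.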
TAAR1 nonsel count – nonselective antagonism, TAAR1 counter-screen; shares compounds with TAAR1 antagonist; counterscreen cell line, calcium fluorescence, antagonist mode; inhibition, % at 3 µM; 77% of 2,400 active; in the data active = inhibition above about 22%;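 also: CHO-Ga16 host cells stimulated with ATP at an EC80 level; 0% = agonist EC80 plus vehicle and 100% = vehicle without agonist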
TAAR1 antag conf – confirmation of human TAAR1 antagonists | shares compounds with TAAR1 antagonist | TAAR1-expressing cells, fluorescence antagonist read-out | AID 651785 | 40% of 2,400 active | inhibition, % at 3 µM; in the data active = inhibition above about 49%;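 also: CHO-Ga16 host cells challenged with agonist PEA near its EC80; 0% = agonist at EC80 plus vehicle and 100% = vehicle with no agonist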
Ga16 nonsel ag – nonselective Ga16 agonism, counter-screen | shares compounds with TAAR1 antagonist | AID 651953 | Ga16-expressing cells, calcium fluorescence, agonist counterscreen | activation, % at 3 µM | 18% of 2,400 active; in the data active = activation above about 12%;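 also: 0% = vehicle wells and 100% = saturating stimulus response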
TAAR1 ag counter – TAAR1 agonism, antagonist counter-screen; AID 651955; activation, % at 3 µM; 2% of 2,400 active; hTAAR1 cell line, fluorescence activation, agonist mode; shares compounds with TAAR1 antagonist; in the data active = activation above about 37%;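 also: CHO cells stably expressing TAAR1 with calcium dye readout; 0% = DMSO vehicle and 100% = full agonist response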
The depositor's hits bear a star; / = no result given. Most compounds without a hit are left out; they make up all but 3.7% or so of the library.

SMILES	core dimer inh	NS3 helicase inh	TAAR1 antagonist	rCAG binder	TAAR1 ag	TAAR1 nonsel count	TAAR1 antag conf	Ga16 nonsel ag	TAAR1 ag counter
Cc1ccccc1NC(=O)CSc1nnc(-c2cc(-c3ccccc3)n[nH]2)n1N	/	/	/	4	/	/	/	/	/
Cc1ccc(-c2cc(=O)c3cc(F)ccc3[nH]2)cc1	0	5	-2	0	-1	/	/	/	/
O=[N+]([O-])c1ccc(N2CCN(Cc3ccccc3)CC2)s1	-11	-19	19	-2	0	/	/	/	/
Cc1ccc(S(=O)(=O)N2CCCC(C(=O)Nc3ccc(NC(=O)c4ccccn4)cc3)C2)cc1 (configuration not stated)	6	10	55*	-1	15	32*	53*	8	11
CCN=C1SC(CC(=O)Nc2ccccc2)C(=O)N1CC (configuration not stated)	-2	6	67*	-1	20	34*	59*	10	9
COC(=O)c1ccc(-c2ccc3c(c2)[C@]2(CCC[C@@H](OCc4ccccc4)[C@@H]2NC(=O)CCc2ccccc2)C(=O)N3Cc2ccccc2)cc1	/	/	/	9	/	/	/	/	/
CC(C)(C)OC(=O)CNC(=O)c1nc[nH]c1C(=O)NCc1ccc(CNC(=O)OC(C)(C)C)cc1	-6	-23	70*	-9	18	41*	54*	16*	17
Nc1c(C(=O)N2CCN(CCc3ccccc3)CC2)cnn1-c1ccccc1	/	/	/	6	/	/	/	/	/
Cc1ccc(NC(=O)CCS(=O)(=O)c2ccccc2)cc1C	/	/	/	1	/	/	/	/	/
COc1ccc(-n2cc(-c3ccccc3)c3c(NN4CCOCC4)ncnc32)cc1	3	-25	56*	-6	15	25*	40	11	14
CC(COc1cccc(Br)c1)CN1CCC(C(O)(c2ccccc2)c2ccccc2)CC1 (configuration not stated)	/	/	/	3	/	/	/	/	/
COc1cccc(C(=O)Nc2ccc(S(=O)(=O)Nc3onc(C)c3C)cc2)c1	1	2	-4	16	6	/	/	/	/
O=C(CCCC(=O)NN=Cc1ccc(Cl)cc1Cl)NN=Cc1ccc(Cl)cc1Cl	/	/	-14	4	4	/	/	/	/
CCN(CC)c1ccc(NC(=O)CSc2nc3ccccc3c(=O)n2-c2ccc(C)cc2)cc1	/	/	/	13	/	/	/	/	/
CN(Cc1cnn(C)c1)C(=O)c1cc(COc2c(F)cccc2F)on1	-3	3	105*	-3	8	4	1	0	1
CCn1c(SCC(=O)N/N=C/c2cccc(Oc3ccccc3)c2)nnc1-c1ccccc1	/	/	/	3	/	/	/	/	/
O=C(Nc1cccc(-c2cnc3ccccc3n2)c1)c1ccco1	5	-6	54*	3	9	17	34	7	3
O=C(c1ccco1)N1CCN(C(c2ccccc2Cl)c2nnnn2Cc2ccco2)CC1 (configuration not stated)	0	10	62*	-2	18	35*	55*	10	9
COc1ccc(-c2cc(C(=O)Nc3ccccc3N3CCOCC3)c3ccccc3n2)cc1OC	12	-4	59*	6	6	24*	45	6	3
O=C(Nc1cccc(NC(=O)c2ccc(-c3ccc(Br)cc3)o2)c1)c1ccco1	43	-4	69*	14	11	33*	50*	6	1
COCCNC(=S)N(C)[C@H]1C[C@H]2c3[nH]c4c(-c5cccc(C)c5)cccc4c3CCN2C[C@H]1[C@H](C)O	/	/	/	7	/	/	/	/	/
COC(=O)C1CN(Cc2ccccc2)CCS(=O)(=O)N1Cc1ccccc1 (configuration not stated)	/	/	/	-1	/	/	/	/	/
